According to publication PMC5891194 (Cancer Science, 2018):

How the values were obtained:
VEGFR2 [1] = target: T1, VEGFR2 (Homo sapiens, UniProt P35968); experiment: Tyrosine kinase ELISA, VEGFR2; type: biochemical
c‐Kit [2] = target: T2, c‐Kit (Homo sapiens, UniProt P10721); experiment: Tyrosine kinase ELISA, c‐Kit; type: biochemical
VEGFR1 = VEGFR1 (Homo sapiens, UniProt P17948); experiment: Tyrosine kinase ELISA, VEGFR1; type: biochemical
VEGFR3 = VEGFR3 (Homo sapiens, UniProt P35916); experiment: Tyrosine kinase ELISA, VEGFR3; type: biochemical
c‐Met = c‐Met (Homo sapiens, UniProt P08581); experiment: Tyrosine kinase ELISA, c‐Met; type: biochemical
c‐Src = c‐Src (Homo sapiens, UniProt P12931); experiment: biochemical; type: biochemical
c‐Src, sequence (P12931 whole entry): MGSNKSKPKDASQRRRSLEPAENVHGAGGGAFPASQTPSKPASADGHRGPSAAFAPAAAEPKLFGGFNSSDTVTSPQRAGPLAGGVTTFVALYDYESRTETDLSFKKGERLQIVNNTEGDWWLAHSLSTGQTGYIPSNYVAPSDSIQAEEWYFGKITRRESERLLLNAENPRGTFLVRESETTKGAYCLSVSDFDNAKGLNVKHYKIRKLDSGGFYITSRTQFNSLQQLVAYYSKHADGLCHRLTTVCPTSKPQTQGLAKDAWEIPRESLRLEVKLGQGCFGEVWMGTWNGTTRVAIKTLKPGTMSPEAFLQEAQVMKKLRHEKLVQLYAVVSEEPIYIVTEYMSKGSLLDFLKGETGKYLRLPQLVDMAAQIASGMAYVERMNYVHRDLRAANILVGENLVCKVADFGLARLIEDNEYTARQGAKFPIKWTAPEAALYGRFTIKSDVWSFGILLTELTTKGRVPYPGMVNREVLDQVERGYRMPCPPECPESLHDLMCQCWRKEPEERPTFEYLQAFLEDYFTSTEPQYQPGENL

HER2 [3] = target: T3, HER2 (Homo sapiens, UniProt P04626); experiment: Tyrosine kinase ELISA, HER2; type: biochemical
T3 sequence (P04626 23-1255): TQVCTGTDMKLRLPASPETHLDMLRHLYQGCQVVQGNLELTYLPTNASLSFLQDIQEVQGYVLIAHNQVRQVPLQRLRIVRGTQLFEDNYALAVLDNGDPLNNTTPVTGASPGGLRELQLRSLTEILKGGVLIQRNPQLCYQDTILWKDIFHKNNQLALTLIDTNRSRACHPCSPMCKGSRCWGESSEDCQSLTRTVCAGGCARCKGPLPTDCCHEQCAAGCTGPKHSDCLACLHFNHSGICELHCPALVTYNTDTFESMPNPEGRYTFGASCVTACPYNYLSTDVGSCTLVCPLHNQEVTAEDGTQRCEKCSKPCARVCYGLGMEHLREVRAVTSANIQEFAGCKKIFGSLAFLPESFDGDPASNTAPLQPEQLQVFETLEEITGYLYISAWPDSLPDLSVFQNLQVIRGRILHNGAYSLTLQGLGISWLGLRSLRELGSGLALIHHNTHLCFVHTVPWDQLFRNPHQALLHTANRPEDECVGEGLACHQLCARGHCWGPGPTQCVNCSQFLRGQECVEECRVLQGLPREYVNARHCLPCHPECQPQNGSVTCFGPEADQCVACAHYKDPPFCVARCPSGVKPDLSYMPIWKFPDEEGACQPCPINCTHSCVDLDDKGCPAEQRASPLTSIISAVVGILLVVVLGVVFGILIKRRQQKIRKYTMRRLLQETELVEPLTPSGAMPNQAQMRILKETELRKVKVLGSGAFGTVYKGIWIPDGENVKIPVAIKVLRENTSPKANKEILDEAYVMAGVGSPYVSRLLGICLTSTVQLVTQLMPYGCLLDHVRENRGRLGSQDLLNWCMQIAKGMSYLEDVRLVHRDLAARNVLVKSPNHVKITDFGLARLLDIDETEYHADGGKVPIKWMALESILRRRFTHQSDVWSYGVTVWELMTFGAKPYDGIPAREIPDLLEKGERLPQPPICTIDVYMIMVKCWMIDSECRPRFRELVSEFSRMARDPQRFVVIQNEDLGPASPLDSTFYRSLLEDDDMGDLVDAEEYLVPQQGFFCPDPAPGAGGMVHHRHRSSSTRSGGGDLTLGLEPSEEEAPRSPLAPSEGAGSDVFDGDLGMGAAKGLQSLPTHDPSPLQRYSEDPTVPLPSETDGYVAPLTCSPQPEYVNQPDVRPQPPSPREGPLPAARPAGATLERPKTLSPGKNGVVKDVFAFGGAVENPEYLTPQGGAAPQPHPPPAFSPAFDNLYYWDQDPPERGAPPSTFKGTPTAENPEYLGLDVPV

EGFR = EGFR (Homo sapiens, UniProt P00533); experiment: biochemical; type: biochemical
EGFR, sequence (P00533 25-1210): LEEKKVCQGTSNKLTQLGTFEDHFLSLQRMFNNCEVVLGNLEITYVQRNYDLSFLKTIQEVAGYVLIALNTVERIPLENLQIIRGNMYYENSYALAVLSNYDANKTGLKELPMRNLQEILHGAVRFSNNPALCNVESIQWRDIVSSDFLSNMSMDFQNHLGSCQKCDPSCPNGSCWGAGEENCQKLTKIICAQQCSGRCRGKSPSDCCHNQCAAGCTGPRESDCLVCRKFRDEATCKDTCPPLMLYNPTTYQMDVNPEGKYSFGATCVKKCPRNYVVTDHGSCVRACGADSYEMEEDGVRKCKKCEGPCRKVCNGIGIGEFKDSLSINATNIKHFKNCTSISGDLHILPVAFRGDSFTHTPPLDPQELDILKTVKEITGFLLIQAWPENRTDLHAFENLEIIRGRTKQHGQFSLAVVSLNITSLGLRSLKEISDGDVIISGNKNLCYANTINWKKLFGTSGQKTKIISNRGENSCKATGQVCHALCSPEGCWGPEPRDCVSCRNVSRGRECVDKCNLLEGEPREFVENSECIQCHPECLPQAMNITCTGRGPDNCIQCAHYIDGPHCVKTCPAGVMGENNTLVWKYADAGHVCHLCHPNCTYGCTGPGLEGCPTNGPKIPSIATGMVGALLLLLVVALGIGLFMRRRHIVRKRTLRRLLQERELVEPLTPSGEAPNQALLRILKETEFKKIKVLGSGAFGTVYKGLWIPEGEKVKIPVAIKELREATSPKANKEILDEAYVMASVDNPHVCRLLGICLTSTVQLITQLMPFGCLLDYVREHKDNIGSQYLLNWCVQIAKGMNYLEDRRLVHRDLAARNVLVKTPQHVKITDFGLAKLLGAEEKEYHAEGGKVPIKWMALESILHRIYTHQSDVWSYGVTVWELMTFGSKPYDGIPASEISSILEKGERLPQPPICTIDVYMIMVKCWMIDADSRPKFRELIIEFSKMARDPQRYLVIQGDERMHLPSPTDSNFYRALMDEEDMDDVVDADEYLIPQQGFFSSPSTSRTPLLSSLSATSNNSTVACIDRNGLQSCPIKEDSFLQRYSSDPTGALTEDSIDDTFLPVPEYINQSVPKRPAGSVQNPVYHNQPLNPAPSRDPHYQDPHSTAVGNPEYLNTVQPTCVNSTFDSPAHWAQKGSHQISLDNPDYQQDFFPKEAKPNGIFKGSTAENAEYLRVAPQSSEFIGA

VEGFR2 [4] = target: T1, VEGFR2; experiment: VEGF‐stimulated VEGFR2 phosphorylation in HUVEC; type: cell-based
c‐Kit [5] = target: T2, c‐Kit; experiment: SCF‐1‐stimulated c‐Kit phosphorylation in Mo7e cells; type: cell-based; details: SCF‐1 2.5 ng/mL
PDGFRβ = PDGFRβ (Homo sapiens, UniProt P09619); experiment: PDGF‐BB‐stimulated PDGFRβ phosphorylation in U‐87MG cells; type: cell-based; details: PDGF‐BB 10 ng/mL
HER2 [6] = target: T3, HER2; experiment: Constitutive HER2 signaling in BT‐474 cells; type: cell-based; details: even at 1000 nmol/L
HUVEC [7] = experiment: cells; type: cell-based; details: Homo sapiens, 72 h, read-out: IC50 VEGF‐stimulated HUVEC proliferation
HUVEC [8] = experiment: FBS‐stimulated HUVEC proliferation; type: cell-based; details: Homo sapiens, 72 h, read-out: IC50 FBS‐stimulated HUVEC proliferation
Summary of the method: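 HUVEC were isolated from umbilical cord veins and maintained in M199 with 20% FBS plus endothelial cell growth supplement. Cells were exposed to serial drug dilutions with 20% FBS for 72 h. Viability was measured by sulforhodamine B, and IC50 was obtained by curve fitting. Values are mean ± SD of 3 independent experiments.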

panel of tumor cells = experiment: FBS‐stimulated tumor cell proliferation; type: cell-based, human
Summary of the method: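 Tumor lines were grown in 10% FBS and treated with serial drug dilutions for 72 h, with sulforhodamine B readout. IC50 was obtained by curve fitting (mean ± SD, 3 independent experiments).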

HUVEC [9] = experiment: cells; type: cell-based; details: Homo sapiens, 8 h, read-out: IC50 HUVEC migration in response to VEGF
HUVEC [10] = experiment: HUVEC tube‐formation assay on Matrigel; type: cell-based, human; details: 100 nmol/L, 20% FBS, 6 h
Summary of the method: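 Matrigel was set at 37°C for 30 min. HUVEC (1 × 10^5/mL) in M199 with 20% FBS and drug were then plated onto it. After 6 h, capillary tube formation was imaged at high magnification.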

rat aortic rings = experiment: Rat aortic ring assay; type: cell-based; details: 100 nmol/L, VEGF 50 ng/mL, 7 days
Summary of the method: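 Thoracic aortas from 6-week-old male Sprague-Dawley rats were cut into 1-mm rings, embedded in Matrigel and held 1 h at 37°C. M199 containing VEGF-A (50 ng/mL) plus drug was added. After 7 days, sprouting microvessels were counted in 5 random fields.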

SW620 tumor xenografts = experiment: SW620 tumor xenograft in nude mice; type: in vivo
Summary of the method: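 Female Balb/cA-nude mice, 5–6 weeks old, received cells subcutaneously in the left axilla and were randomized at 100–200 mm3 tumor volume. Dosing was oral, daily for 18 d (vehicle n = 12, treated n = 6). Tumor volume, calculated as (length × width²)/2, and bodyweight were measured twice weekly. TGI was calculated from treatment start against vehicle. Data are mean ± SEM; Student's t test.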

[11] = tested on: CD31‐positive microvessels in SW620 tumor xenografts; experiment: CD31 immunohistochemistry, microvessel density in SW620 xenograft tumors; type: in vivo, nude mice
Summary of the method: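 Nude mice (female Balb/cA-nude) bearing subcutaneous SW620 xenografts were dosed orally once daily for 14 days. Tumors were formalin-fixed and paraffin-embedded, and sections were stained for the endothelial marker CD31 with a rabbit anti-mouse antibody and an S-P immunodetection kit. Vessel density was derived from CD31 staining.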

[12] = once‐daily dose of 12 mg; cited from earlier work

T1 sequence (P35968 20-1356): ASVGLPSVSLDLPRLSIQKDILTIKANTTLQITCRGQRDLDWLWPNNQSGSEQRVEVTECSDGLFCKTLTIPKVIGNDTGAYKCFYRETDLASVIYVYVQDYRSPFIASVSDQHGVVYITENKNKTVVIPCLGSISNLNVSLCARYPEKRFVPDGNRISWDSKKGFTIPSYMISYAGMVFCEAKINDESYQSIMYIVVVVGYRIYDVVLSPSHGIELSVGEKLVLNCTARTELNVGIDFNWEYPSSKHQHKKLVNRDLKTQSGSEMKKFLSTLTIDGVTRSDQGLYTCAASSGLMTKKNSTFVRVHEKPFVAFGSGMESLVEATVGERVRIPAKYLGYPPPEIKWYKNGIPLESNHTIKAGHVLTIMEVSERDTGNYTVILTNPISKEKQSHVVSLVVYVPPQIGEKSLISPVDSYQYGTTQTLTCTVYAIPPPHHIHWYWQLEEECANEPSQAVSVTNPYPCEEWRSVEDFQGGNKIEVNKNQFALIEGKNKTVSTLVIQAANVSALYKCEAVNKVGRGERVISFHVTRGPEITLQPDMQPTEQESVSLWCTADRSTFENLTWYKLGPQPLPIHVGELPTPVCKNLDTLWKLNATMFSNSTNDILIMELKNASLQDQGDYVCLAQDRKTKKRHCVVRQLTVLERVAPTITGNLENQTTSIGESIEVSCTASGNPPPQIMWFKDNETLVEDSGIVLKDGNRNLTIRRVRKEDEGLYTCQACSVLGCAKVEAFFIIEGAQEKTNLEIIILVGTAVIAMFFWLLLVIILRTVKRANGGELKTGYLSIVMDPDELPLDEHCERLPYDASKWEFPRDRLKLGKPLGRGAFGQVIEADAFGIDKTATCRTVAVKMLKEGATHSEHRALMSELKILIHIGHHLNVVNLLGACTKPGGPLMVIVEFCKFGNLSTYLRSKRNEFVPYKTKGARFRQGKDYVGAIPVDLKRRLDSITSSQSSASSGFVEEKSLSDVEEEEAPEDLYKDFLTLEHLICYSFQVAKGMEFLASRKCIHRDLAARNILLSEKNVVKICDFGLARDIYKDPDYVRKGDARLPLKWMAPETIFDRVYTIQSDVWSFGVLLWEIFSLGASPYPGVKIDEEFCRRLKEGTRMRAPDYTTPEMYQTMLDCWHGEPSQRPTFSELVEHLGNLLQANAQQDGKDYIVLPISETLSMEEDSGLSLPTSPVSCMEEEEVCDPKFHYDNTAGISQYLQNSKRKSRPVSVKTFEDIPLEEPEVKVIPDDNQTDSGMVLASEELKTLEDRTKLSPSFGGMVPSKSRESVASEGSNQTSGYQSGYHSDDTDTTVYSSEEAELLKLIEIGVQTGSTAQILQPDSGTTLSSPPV

Structure (SMILES): COc1cc2c(Oc3ccc4[nH]c(C)cc4c3F)ccnc2cc1OCC1(N)CC1.Cl.Cl [Anlotinib, 1‐[[[4‐(4‐fluoro‐2‐methyl‐1H‐indol‐5‐yloxy)‐6‐methoxyquinolin‐7‐Yl]oxy]methyl]cyclopropanamine dihydrochloride]
- potency relative to sunitinib for inhibition of VEGF2/3 (VEGFR2 [1]): 20 fold
- IC50 (VEGFR2 [1]; IC50 VEGFR2 kinase, ELISA, recombinant tyrosine kinase, mean ± SD (n = 3)): < 1 nM
- IC50 (c‐Kit [2]): 14.8 ± 2.5 nM
- IC50 (VEGFR1): 26.9 ± 7.7 nM
- IC50 (VEGFR3): 0.7 ± 0.1 nM
- IC50 (c‐Met): > 2000 nM
- effect on c‐Met kinase activity (c‐Met; at 2000 nmol/L): little effect
- IC50 (c‐Src): > 2000 nM
- effect on c‐Src kinase activity (c‐Src; at 2000 nmol/L): little effect
- IC50 (HER2 [3]): > 2000 nM
- effect on HER2 kinase activity (HER2 [3]; at 2000 nmol/L): little effect
- IC50 (EGFR): > 2000 nM
- effect on EGFR kinase activity (EGFR; at 2000 nmol/L): little effect
- VEGF‐stimulated ERK1/2 phosphorylation (VEGFR2 [4]): inhibited
- effect on VEGF‐stimulated VEGFR2 phosphorylation (VEGFR2 [4]; 0.1 nmol/L): clear inhibitory effect
- IC50, VEGF‐stimulated intracellular phosphorylation of VEGFR2 (VEGFR2 [4]; […] treatment, VEGF 20 ng/mL 10 min): subnanomolar
- SCF‐1‐stimulated phosphorylation of c‐Kit, AKT and ERK (c‐Kit [5]): inhibited
- PDGF‐BB‐stimulated phosphorylation of PDGFRβ, AKT and ERK (PDGFRβ): inhibited
- constitutive HER2 signaling (HER2 [6]): nor the constitutive HER2 signaling in BT‐474 cells was affected
- IC50 (HUVEC [7]): 0.2 nM
- IC50 (HUVEC [8]): 2000 nM
- IC50 (panel of tumor cells; Homo sapiens, 72 h, read-out: IC50 FBS‐stimulated tumor cell proliferation): 3000 to 12500 nM
- tumor cell IC50 relative to IC50 for VEGF‐stimulated HUVEC proliferation (panel of tumor cells; greater than HUVEC value): more than 10 000 fold
- IC50 (HUVEC [9]): 0.1 nM
- HUVEC tube formation (HUVEC [10]): few enclosed tubes were detected
- budding of the aortic ring (rat aortic rings): near complete inhibition
- %TGI (SW620 tumor xenografts; SW620 (colon), 3 mg/kg p.o. daily, 18 d, 3 mg/kg): 83%
- effect on bodyweight in mice (SW620 tumor xenografts; SW620 xenograft, all groups, during the course of the experiment): little effect on bodyweight
- inhibition rate of CD31‐positive microvessels (microvessel density) ([11]; 0.75 mg/kg oral daily): 48.9%
- inhibition rate of CD31‐positive microvessels (microvessel density) ([11]; 3 mg/kg oral daily): 91.2%
- inhibition rate of CD31‐positive microvessels (microvessel density) ([11]; […] oral daily): 76.3%
- circulation time in clinical trials [12]: long circulation time
- toxicity in clinical trials [12]: manageable toxicity

Structure (SMILES): CNC(=O)c1cc(Oc2ccc(NC(=O)Nc3ccc(Cl)c(C(F)(F)F)c3)cc2)ccn1 [Sorafenib]
- IC50 (HUVEC [7]): 195 nM

Structure (SMILES): CCN(CC)CCNC(=O)c1c(C)[nH]c(/C=C2\C(=O)Nc3ccc(F)cc32)c1C [Sunitinib, reference compound]
- IC50 (HUVEC [7]): 18.5 nM
- inhibition rate of CD31‐positive microvessels (microvessel density) ([11]; 50 mg/kg oral daily): 63.6%
